The record followed here is ChEMBL document CHEMBL1649361, “Pyridone and tetramic acid alkaloids from the spider pathogenic fungus Torrubiella sp. BCC 2165” (J Nat Prod, 2010).

Activity calls are given as the source filed them. The calls are words filed in the database; no cut-off is given here.

For one test, the system named is Plasmodium falciparum. Put plainly: Antimalarial activity against multidrug-resistant Plasmodium falciparum K1 by microculture radioisotope technique. The test is classed as functional, organism-based.
A further test has as its system NCI-H187. Description: Cytotoxicity against human NCI-H187 cells by resazurin microplate assay. The test is classed as functional, cell-based. In outline: (§1)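 Resazurin microplate assay on human cancer lines: KB (oral epidermoid carcinoma), MCF-7 (breast cancer) and NCI-H187 (small-cell lung cancer). IC50 values were read from the assay, with doxorubicin hydrochloride as the reference standard.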

Test [1] concerns KB. Description: Cytotoxicity against human KB cells by resazurin microplate assay. The test is classed as functional, cell-based. In outline:
as §1

Test [2] relates to MCF7. Put plainly: Cytotoxicity against human MCF7 cells by resazurin microplate assay. The test is classed as functional, cell-based. An outline of the steps: as §1
A general note: The colour change of resazurin is a common sign of viable cells or microbes.

The test system of test [3] is Mycobacterium tuberculosis. Description: Antimycobacterial activity against Mycobacterium tuberculosis H37Ra by GFPMA assay. The test is classed as functional, organism-based.
Test [4] relates to KB. Put plainly: Cytotoxicity against human KB cells at 50 ug/ml by resazurin microplate assay. The test is classed as functional, cell-based. An outline of the steps:
(§2)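 Single-concentration test at 50 µg/mL (119 µM) by resazurin microplate assay on human KB (oral epidermoid carcinoma) or MCF-7 (breast cancer) cells, with doxorubicin hydrochloride as the reference standard.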

The next test has as its system Vero. Put plainly: Cytotoxicity against african freen monkey Vero cells by green fluorescent protein microplate assay. The settings on record: Chlorocebus sabaeus.
The subject of test [5] is MCF7. Put plainly: Cytotoxicity against human MCF7 cells at 50 ug/ml by resazurin microplate assay. The test is classed as functional, cell-based. In outline: as §2

A word on the IC50: it is the concentration needed to halve the response being measured. In turn, `C[C@H]1[C@@H](O)O[C@@H]2O[C@@]3(C)CC[C@H]4[C@H](C)CC[C@@H]1[C@@]24OO3` [ARTENIMOL] came in with an IC50 with Plasmodium falciparum of 0.004 µM.
Take `CCC(/C=C/C=C/C=C/C(O)=C1\C(=O)NC(Cc2ccc(O)cc2)C1=O)CO` (stereo not given) [TORRUBIELLONE D]: the result with NCI-H187 and in the test with MCF7 [2] was inactive. The molecule further came in with an IC50 in the test on KB [1] of 44 µM.
Regarding `COc1cccc2c1C(=O)c1c(O)c3c(c(O)c1C2=O)C[C@@](O)(C(=O)CO)C[C@@H]3O[C@H]1C[C@H](N)[C@H](O)[C@H](C)O1` [DOXORUBICIN], the IC50 came out at 0.098 µM in the test with NCI-H187 and 0.37 µM with KB [1].
As for `CCC(/C=C/C=C/C=C/C(=O)c1c(O)c([C@]2(O)CC[C@@H](O)CC2)c[nH]c1=O)CO` (stereo not given in full), the outcome in the test on NCI-H187, in the test on KB [1] and with MCF7 [2] was inactive.
Take `CCC(/C=C/C=C/C=C/C(=O)c1c(O)c([C@]2(O)CC[C@@H](O)CC2)cn(O)c1=O)CO` (stereo not given in full) [TORRUBIELLONE A]: the outcome (in test [3]; in the test on KB [4]; with MCF7 [5]) was inactive. Besides, the IC50 in the test on Plasmodium falciparum was determined as 8.1 µM; with Vero it was 87 µM; in the test with NCI-H187, 69 µM.
